PLC-gamma1 inh – blocks human PLC-gamma1 enzyme activity | P19174 | purified PLC-gamma1, fluorogenic substrate, fluorescence | inhibition, % at 12.2 µM | 0.84% of 370,000 active; in the data active = inhibition above about 9.5%
proCasp3 act – procaspase-3 (human) activation. P42574. recombinant procaspase-3 D3A, Ac-DEVD-pNA absorbance 405 nm. activation, % at 8.5 µM. 0.11% of 330,000 active;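 active = activation above the mean of all tested compounds plus 3 SD, cut at about 21% in these data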;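 note: 0% = DMSO alone and 100% = DMSO wells spiked with extra 5 µM PC-3 D3A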
Target sequence (P42574 whole entry D9A/D28A/D175A): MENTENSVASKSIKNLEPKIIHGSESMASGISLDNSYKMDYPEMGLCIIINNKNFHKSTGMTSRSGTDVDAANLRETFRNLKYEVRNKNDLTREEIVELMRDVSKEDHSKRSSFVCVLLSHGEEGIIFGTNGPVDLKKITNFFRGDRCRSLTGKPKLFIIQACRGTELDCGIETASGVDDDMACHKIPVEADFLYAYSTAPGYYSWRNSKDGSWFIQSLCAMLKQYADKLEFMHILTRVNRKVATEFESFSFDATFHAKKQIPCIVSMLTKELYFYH
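Assay system – Procaspase-3 D3A mutant · Benchmarks – DMSO low control, extra-enzyme high control · Technique – 405 nm absorbance of p-nitroaniline, reads at 0 and 120 min · Doses – 8.5 µM nominal · Measure – % activation between DMSO and enzyme-spiked controls · Also added – Ac-DEVD-pNA chromogenic peptide substrate · Schedule – 1 h compound preincubation, 2 h substrate hydrolysis at 25 °C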
HGIII-sPLA2 inh – Inhibits HGIII-sPLA2 liposome hydrolysis, primary screen | Q9NZ20 | QFRET BODIPY PC-A2 liposome hydrolysis, fluorescence | inhibition, % at 12.2 µM | 0.56% of 370,000 active | AID 743126;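 active = inhibition above mean plus 3 SD of compounds lying within the high and low control bounds, cut at about 19% in these data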;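 note: 0% = median of test compound wells and 100% = no enzyme DMSO wells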
PLC-beta3 inh – inhibitors of human phospholipase C beta3; Q01970; Purified PLC-beta3, fluorogenic substrate, fluorescence; inhibition, % at 12.2 µM; 0.18% of 370,000 active; AID 720704; in the data active = inhibition above about 11%;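 note: 0% = median of compound wells on plate and 100% = full blocker control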
procasp7 counter – counter-screen: procaspase-7 (human) activation; recombinant procaspase-7, Ac-DEVD-pNA absorbance 405 nm; D23A/D198A/D206A triple mutant, cannot self-cleave; scale: DMSO 0, 5 µM enzyme 100; 0.093% of 330,000 active; P55210; AID 463210; activation, % at 8.5 µM;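 active = percent activation above the screen-wide mean plus 3 SD, cut at about 25% in these data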
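Detection: p-Nitroaniline absorbance at 405 nm, read at 0 and 120 min; system: Uncleavable procaspase-7 mutant enzyme; evaluation: % activation from two-timepoint absorbance difference, scaled to controls; times: 1 h enzyme–compound preincubation and 2 h substrate reaction, both 25 °C; buffer or medium: Zinc-free HEPES pH 7.4 with 300 mM NaCl, 0.01% Triton X-100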
PC3 D3A act – counter-screen for dual procaspase-3/7 activators: human procaspase-3 activation | activation, % at 8.5 µM | 290 tested, under 10 active | recombinant PC-3 D3A, Ac-DEVD-pNA absorbance 405 nm; aspartates 9, 28, 175 changed to alanine; 100% = enzyme control | AID 493114 | shares compounds with procasp7 counter;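 active = mean percent activation across triplicates above a set limit taken from the earlier primary procaspase-3 screen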;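 note: 0% = DMSO wells and 100% = DMSO wells with 5 µM added PC-3 D3A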
PC7 dual conf – activates human procaspase-7, confirming dual procaspase activators | recombinant procaspase-7, Ac-DEVD-pNA absorbance 405 nm; D23A/D198A/D206A mutant that cannot self-cleave | shares compounds with procasp7 counter | activation, % at 8.5 µM | 290 tested, under 10 active | AID 493115;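 active = mean activation above a set limit carried over from the earlier primary screen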;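 note: 0% = DMSO only and 100% = DMSO with added 5 µM PC-7 enzyme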
hGIII sPLA2 conf – human GIII-sPLA2 inhibition, confirmation; shares compounds with HGIII-sPLA2 inh; recombinant hGIII-sPLA2, BODIPY PC-A2 QFRET fluorescence; inhibition, % at 12.2 µM; 34% of 2,000 active;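 active = mean inhibition across triplicates above the hit cutoff set in the earlier primary screen, cut at about 19% in these data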;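 note: 0% = enzyme with DMSO and 100% = DMSO wells lacking enzyme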
BODIPY interf – counter-screen for HGIII-sPLA2 inhibitors: 535nm fluorescence interference; shares compounds with HGIII-sPLA2 inh; BODIPY FL product fluorescence interference, QFRET; inhibition, % at 12.2 µM; 8.5% of 2,000 active; AID 743282;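 active = average inhibition above the solvent-only control mean plus 3 SD, cut at about 6% in these data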;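 note: 0% = DMSO with substrate plus product and 100% = DMSO with substrate alone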
* marks the source's active call; other numbers are inactive results; i = inactive; . = no result given. Only some compounds are listed: those with a hit (about 1.6% of all), similar ones and a draw of the others.

SMILES	PLC-gamma1 inh	proCasp3 act	HGIII-sPLA2 inh	PLC-beta3 inh	procasp7 counter	PC3 D3A act	PC7 dual conf	others
CCCN(CC(=O)Nc1ccc(Cl)cc1Cl)C(=O)/C=C/c1cc(OC)ccc1OC	i	13	-21	i	37*	-8	-7
N#Cc1c(N)n(C2CCCCC2)c2nc3ccccc3nc12	-301	13	7	-333	62*	-29	-36
CN(C)c1nc(-c2ccccc2)c2cnn(Cc3ccccc3)c2n1	-70	18	1	-95	34*	-29	-36
COc1ccc(OC)c2sc(N3CCCCC3)nc12	2	-1	-3	2	28*	5	-2
O=C(CNC(=O)c1ccc(Cl)cc1Cl)OCc1ccccc1	4	-13	10	1	6	.	.
Cc1nnc(NC(=O)c2c(-c3ccccc3)noc2C)s1	-2	5	1	1	26*	1	-1
O=C(O)c1nc(-c2ccccc2)n(-c2ccccc2)n1	-2	3	-6	6	-1	.	.
CN1c2ccccc2C(=O)/C(=C\Nc2ccc(F)cc2F)S1(=O)=O	-6	8	1	-5	9	.	.
CCOC(=O)Cc1csc(SCC(=O)NC2CCC(C)CC2)n1 (stereo unspecified)	-2	-1	2	-2	-2	.	.
CCCCn1c(=O)c(F)cn(Cc2ccc(OC)c([N+](=O)[O-])c2)c1=O	4	-5	8	3	1	.	.
O=C(Nc1cccc(Cl)c1)Nc1c[nH]c(=O)[nH]c1=O	1	-4	5	-1	-8	.	.
O=C(CSc1nc2ccccc2nc1N1CCCC1)Nc1ccc(F)cc1	-11	2	0	-14	41*	-30	-34
CC1(C(=O)NS(=O)(=O)c2ccc(Cl)s2)CCN1C(=O)C1(c2ccc(Cl)cc2)CCC1 (stereo unspecified)	-3	.	-34	0	.	.	.
CC(C)C(=O)Nc1ccc(C(=O)NNC(=S)NC(=O)c2cccs2)cc1	1	-12	19	-1	-13	.	.
Cc1cccc(C)c1NC(=O)C(c1ccc(C#N)cc1)n1c(=O)c(-c2cc3ccccc3[nH]2)nc2ccccc21 (stereo unspecified)	i	.	-3	i	.	.	.
CCCNC(=O)c1c(N)n(-c2cc(OC)cc(OC)c2)c2nc3ccccc3nc12	-94	115*	-3	-108	29*	-28	-36
c1ccc(Cn2ccc3ccc(-c4ccc5ccn(Cc6cccc(Oc7ccccc7)c6)c5c4)cc32)cc1	-49	.	19	-69	.	.	.
Oc1c(Cl)cc(Cl)cc1/C=N/NC(=S)NC1CC2C=CC1C2 (stereo unspecified)	i	43*	45*	i	40*	-30	-34	hGIII sPLA2 conf=61*;BODIPY interf=14*
O=c1oc2ccc3ccccc3c2cc1-c1nc2ccccc2o1	i	-2	3	i	28*	-30	-35
COc1ccc(CCNC(=O)C(=O)NN=C2CCCCCCC2)cc1OC	-1	-7	10	-6	0	.	.
O=c1c(-c2nnc(SCc3ccc(Cl)cc3Cl)o2)cccn1Cc1ccccc1	-90	24*	-3	-107	87*	-12	-12
CCOC(=O)Nc1ccc2nc(Sc3ccc(Cl)cc3)sc2c1	3	1	-8	2	-4	.	.

Assay outcomes deposited in PubChem by The Scripps Research Institute Molecular Screening Center.
